Source: PubChem BioAssay (several laboratories)
The list is not random: actives were taken first. Their share in the collection is about 29%.
CYP2C19 inh = human CYP2C19 inhibition. P33261. CYP2C19 Supersomes, luciferin-H EGE luminescence, 30 min. inhibition, % at 5 µM. 96,000 tested, 21% active. AID 778;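 active means CYP2C19 inhibition above a set limit at 5 µM in the primary screen, cut at about 50% in these data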
Target sequence (P33261 whole entry, looked up): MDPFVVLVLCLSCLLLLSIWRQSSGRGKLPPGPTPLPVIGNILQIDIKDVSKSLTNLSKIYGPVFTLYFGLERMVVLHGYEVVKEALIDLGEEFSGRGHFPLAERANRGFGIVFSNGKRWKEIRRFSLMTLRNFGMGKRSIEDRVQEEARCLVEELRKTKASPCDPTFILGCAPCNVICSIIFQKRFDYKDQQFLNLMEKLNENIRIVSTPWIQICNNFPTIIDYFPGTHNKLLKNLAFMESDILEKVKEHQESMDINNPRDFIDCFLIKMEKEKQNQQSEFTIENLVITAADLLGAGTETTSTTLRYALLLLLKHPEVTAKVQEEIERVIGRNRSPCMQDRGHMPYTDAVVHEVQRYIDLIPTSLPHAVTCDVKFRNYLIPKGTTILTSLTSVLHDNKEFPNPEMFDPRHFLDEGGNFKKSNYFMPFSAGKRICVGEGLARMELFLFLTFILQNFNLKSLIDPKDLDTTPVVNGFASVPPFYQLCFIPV
CYP2C9 activ = CYP2C9 (human) activation. P11712. recombinant CYP2C9, luciferin-H conversion, luminescence; stronger effect = higher value; factor 1 = untreated enzyme, 0 = blocked. activation factor at 5 µM. 96,000 tested, 1.4% active;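 active means activation factor of 2 or more for CYP2C9 at a 5 µM dose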
E coli WT exp = blocks growth of wild type E. coli BW25113. growth inhibition, % at 100 µM. 98,000 tested, 0.15% active. OD600 absorbance. AID 710;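 active means growth inhibition above about 50% at one test dose, limit read from the data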;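 further: growth measured after 20 h incubation at 37 °C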
tolC growth inh = E. coli tolC mutant growth inhibition; E. coli BW25113 tolC mutant growth, OD615; growth inhibition, % at 10 µM (by protocol); 65,000 tested, 2.2% active;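 active means growth inhibition at or above a cutoff equal to the mean over every tested compound plus 3 SD, cut at about 60% in these data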;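 further: growth measured after 20 h incubation at 37 °C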
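Test system: tolC-deleted E. coli BW25113 | Medium: LB with kanamycin 50 µg/mL | Compound dosing: Single concentration, 10 µM final per compound | Schedule: 37 °C, 20 h exposure | Measured by: OD at 615 nm | Evaluation: Percent growth inhibition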
CYP2C9 inhib = human CYP2C9 inhibition. P11712. CYP2C9 Supersomes, luciferin-H conversion, luminescence. inhibition, % at 5 µM. 96,000 tested, 20% active. AID 777;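 active means blocking of liver enzyme CYP2C9 beyond about 50% at 5 µM, limit read from the data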
CYP2C19 act = cytochrome P450 2C19 (human) activation; P33261; recombinant CYP2C19, luciferin-H EGE luminescence; stronger effect = higher value; 0 = fully inhibited enzyme, 1 = untreated enzyme; activation factor at 5 µM; 96,000 tested, under 10 active; AID 1025;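 active means activation factor of at least 2 at 5 µM in the primary screen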
Large screens that a line does not name were inactive.

O=C1NC(=S)SC1=C1CCCC1	CYP2C9 inhib 74 (no result: tolC growth inh)
O=[N+]([O-])c1ccc(N2CCCCC2)cc1N1CCOCC1	none (no result: tolC growth inh)
O=C(CCn1cccc1)Nc1ccc(F)cc1	CYP2C19 inh 62 (no result: tolC growth inh)
Cc1ccccc1Nc1nc(-c2sc(NC(=O)c3ccco3)nc2C)cs1	none (no result: tolC growth inh)
CCCCN1CCc2c1nc1ccc(Br)cc1c2N	none (no result: tolC growth inh)
Cn1c(=O)[nH]c(=O)c2[nH]c(CN3CCN(C(=O)c4ccco4)CC3)nc21	none
Cc1ccc2cc3cc(C(=O)N(CC(=O)NC4CCCC4)c4cccc(C)c4C)sc3nc2c1	CYP2C9 inhib 94.5 (no result: tolC growth inh)
N#C/C(=C\c1cc(Cl)cc(Cl)c1O)C(=O)NC1CCCCC1	none (no result: tolC growth inh)
Cc1ccc(-c2noc(CCCC(=O)Nc3cccnc3)n2)cc1	none
O=C(/C=C/c1ccccc1Cl)NCc1ccco1	CYP2C9 activ 2.3 (no result: tolC growth inh)
O=C(CN(C(=O)CNC(=O)c1ccco1)c1ccc(Cl)c(Cl)c1)NC1CCCCC1	CYP2C19 inh 86.2, tolC growth inh 72.0, CYP2C9 inhib 88.8
O=C(CN(Cc1ccccc1Cl)C(=O)c1ccc(CN2CCOCC2)o1)NCC1CCCO1 (stereo not drawn)	none (no result: tolC growth inh)
Cc1ccsc1C(=O)OCC(=O)Nc1sccc1C(N)=O	none
CC(C)CC(C(=O)N1CCc2ccccc2C1)N1C(=O)c2ccccc2C1=O (stereo not drawn)	none (no result: tolC growth inh)
CCCCNC(=O)COC(=O)c1ccc(Cl)c(S(N)(=O)=O)c1	none (no result: tolC growth inh)
COc1cc(C)nc(N(C)S(=O)(=O)c2ccccc2Cl)n1	CYP2C19 inh 73
CCN(CCCn1c(=S)[nH]c2ncccc2c1=O)c1ccccc1	none
CCOc1ccc(-c2nc(C#N)c(N3CCN(CC)CC3)o2)cc1	none
C=CCNS(=O)(=O)c1ccc2nsnc2c1	none
Nc1ncnc2nc(SCc3ccccc3)[nH]c12	CYP2C19 inh 70
CCc1nnc(N2C(=O)c3cccc4cccc(c34)C2=O)s1	none (no result: tolC growth inh)
Cc1ccc2c(c1)N(C(=O)CSc1nncn1C)C(C)(C)c1ssc(=S)c1-2	CYP2C19 inh 67
CCc1nnc(NC(=O)CSc2nnc(-c3ccccc3NC(=O)c3ccccc3)o2)s1	CYP2C9 inhib 51
O=C(NCc1cccs1)C(Cc1ccccc1)NS(=O)(=O)c1cccs1 (stereo not drawn)	none (no result: CYP2C19 inh, CYP2C9 activ, CYP2C9 inhib, CYP2C19 act)
O=C(CN1CCN(Cc2ccc3c(c2)OCO3)CC1)N1CCc2[nH]c3ccc(F)cc3c2C1	CYP2C19 inh 84, CYP2C9 inhib 76
COc1ccc(CCNC(=O)CN(c2ccc(C)cc2)S(=O)(=O)c2c(C)noc2C)cc1OC	CYP2C19 inh 92
Cc1cccc(-c2cc3nc4c(c(N5CCCC(O)C5)n3n2)CCC4)c1 (stereo not drawn)	CYP2C19 inh 87, CYP2C9 inhib 98
COC(=O)C1(CCSC)NC(c2ccco2)C2C(=O)N(C)C(=O)C21 (stereo not drawn)	CYP2C19 inh 60.4
CCOCCCNC(=O)CN1C(=O)CSc2ccccc21	none (no result: CYP2C19 inh, CYP2C9 activ, E coli WT exp, CYP2C9 inhib, CYP2C19 act)
CCOC(=O)N1CCC(N2CCN(S(=O)(=O)c3ccc(NC(C)=O)cc3)CC2)CC1	none
CN(C)S(=O)(=O)Oc1cccc(C(=O)Nc2ccccc2Cl)c1	CYP2C19 inh 52, CYP2C9 inhib 52 (no result: tolC growth inh)
CCOC(=O)CSc1cc(=O)n(C)c2cc(Cl)ccc12	CYP2C19 inh 64, CYP2C9 inhib 51
CCC(C)(C)NC(=O)CN(C(=O)CNS(=O)(=O)c1ccc(C)cc1)c1ccc2c(c1)OCCO2	CYP2C9 inhib 54
CC1(c2cccs2)CC(c2cccs2)=C(C#N)C(=O)N1 (stereo not drawn)	CYP2C19 inh 79.2
O=c1c2ccccc2nc(-c2ccco2)n1CCCn1ccnc1	CYP2C19 inh 69, CYP2C9 inhib 65
CCCn1c(N2CCC(Cc3ccccc3)CC2)nc2c1c(=O)[nH]c(=O)n2C	CYP2C19 inh 83, CYP2C9 inhib 57
CCN(CCCn1c(SCC#N)nc2ccccc2c1=O)c1ccccc1	CYP2C19 inh 77, CYP2C9 inhib 93
COc1cc(NC(=S)Nc2ccc(S(=O)(=O)N3CCOCC3)cc2)cc(OC)c1OC	none (no result: tolC growth inh)
CC1(C)Cc2c(c(-c3ccccc3)nc(N3CCOCC3)c2C(N)=O)CO1	none (no result: tolC growth inh)
OCCN1CCN(Cc2cc(Cl)c3cccnc3c2O)CC1	none (no result: tolC growth inh)
Cc1scc(C(=O)NCc2ccco2)c1-c1ccccc1	CYP2C19 inh 61
CCOC(=O)c1ccc(Nc2nc(C(=O)OCC)nc3ccccc23)cc1	CYP2C19 inh 56 (no result: tolC growth inh)
CC1=CCC2C(=O)N(c3ccc(C)c(Br)c3)C(=O)C2C1 (stereo not drawn)	none
CN(C)S(=O)(=O)N(CC(=O)Nc1ccccc1F)c1ccccc1	none (no result: CYP2C19 inh, CYP2C9 activ, E coli WT exp, CYP2C9 inhib, CYP2C19 act)
O=c1[nH]c(N2CCCCC2)nc2c1CCCC2	none
